# Assay results from different studies.
# Each line is one published result; the experiments were not run side by side.
# Matrix: plasma
Compound,test system,conditions,quantity,result
CNC(=O)n1ccc2cc(Oc3ccnc(NC(=O)c4ccc(C5CCN(CCO)CC5)cc4)c3)c(OCCOC)cc21,human,"oral, 35 mg, single dose, healthy volunteers",AUC(0-inf),93.4 ng·h/mL
Cn1cc(Nc2nc(N)nc(-c3cccc(-n4ccc5cc(C6CC6)cc(F)c5c4=O)c3CO)n2)cn1,human,"oral, 900 mg, single dose, fasted, suspension",AUC(0-t),64100 ng·h/mL
Cl.[2H]C([2H])([2H])CC(=O)c1cnc(NC(=O)C2CC2)cc1Nc1cccc(-c2ncn(C([2H])([2H])[2H])n2)c1OC,human,"oral, 20 mg, multiple doses, once daily, steady state",AUC,1100 ng·h/mL
COc1ccc([C@@H](O)c2cc(-c3ncnc4cc(N5CCOCC5)ccc34)c(F)cc2Cl)nn1,human,"oral, 200 mg, single dose, patients",AUC(0-t),6790 ng·h/mL
CN1CC[C@@H](c2c(O)cc(O)c3c(=O)cc(-c4ccc(C(F)(F)F)cc4Cl)oc23)[C@@H]1CO,human,"oral, 50 mg, patients",AUC(0-t),1430 ng·h/mL
CC(C)n1c(Nc2cccnc2)nc2cnc(Nc3ccc(N4CCN(C)CC4)cc3)nc21,male human,"oral, 150 mg",AUC(0-inf),1390 ng·h/mL
C[C@H](O)C(=O)C1=Nc2c(nc(N)[nH]c2=O)NC1,human,"oral, 20 mg/kg, single dose, healthy volunteers",AUC(0-t),5.29 ng·h/mL
CC(=O)N[C@H]1CC[C@H](NC(=O)CN2CCN(c3nncc(-c4ccc(C)cc4)n3)CC2)CC1,female human,"oral, 100 mg, single dose, fasted, healthy volunteers",AUC(0-inf),6500 ng·h/mL
NC(=S)NN=Cc1ncccc1N,human,"oral, 150 mg",AUC(0-t),990 ng·h/mL
CC[C@H](C)CCCCC(=O)N[C@@H](CCN)C(=O)N[C@H](C(=O)N[C@@H](CCN)C(=O)N[C@H]1CCNC(=O)[C@H]([C@@H](C)O)NC(=O)[C@H](CCN)NC(=O)[C@H](CCN)NC(=O)[C@H](CC(C)C)NC(=O)[C@@H](Cc2ccccc2)NC(=O)[C@H](CCN)NC1=O)[C@@H](C)O,human,"intravenous, 0.75 mg/kg, single dose, infusion",AUC(0-inf),20500 ng·h/mL
NS(=O)(=O)OC[C@@H]1C[C@@H](n2ccc3c(N[C@H]4CCc5ccccc54)ncnc32)C[C@@H]1O,human,"intravenous, 15 mg/m², patients",AUC(0-t),780 ng·h/mL
Cc1ccc(C(=O)Nc2ccc(CN3CCN(C)CC3)c(C(F)(F)F)c2)cc1C#Cc1cnc2[nH]ncc2c1,human,"oral, 20 mg, single dose, healthy volunteers",AUC(0-t),105 ng·h/mL
